SMILES strings stand for the structures. The source made the active and inactive calls.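 Rule for the calls, unless noted: active = inhibition at or above 50% at 10 µM; inactive = inhibition below 50%.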

From PubChem BioAssay come the findings set out here.

A short description of assay [1]: inhibitors of TNFa-induced NFkB p65 translocation, primary screen, imaging, HUVEC, MLSMR starter and 10KST1 sets (AID 438;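 active = inhibition above 20% together with a positive visual image hit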;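 note: compound added about 3h40 before a 20 min TNFalpha stimulation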;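 for inhibition: signal is the nuclear over cytoplasmic p65 intensity ratio per well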). The following applies: HUVEC TNFa-induced p65 nuclear translocation; cell count: measured here: nuclei count (cytotoxicity indicator), at 2.08 µM; inhibition: at 2 µM, stronger effect = higher value, 0% TNFa-plus-vehicle, 100% no-TNFa wells.
Assay [2] can be described thus: inhibitors of mutant huntingtin aggregation, primary screen, imaging, exon1htt(103Q)mCFP cells, high-content imaging (AID 483;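 active = visual image review flags a hit and inhibition of aggregation exceeds 20%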;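 note: compound exposure lasted 3 days before fixation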;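 for nuclei count: percent of the per-plate median nuclei count of sample wells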). Particulars: exon1htt(103Q)mCFP cell line, aggregate imaging, at 2 µM; inhibition of aggregation: stronger effect = higher value; nuclei count: measured here: cell count, toxicity.
Assay [3] is described as follows: inhibitors of E-selectin induction by TNFa, primary screen, imaging, HUVEC, immunofluorescence, MLSMR starter and 10KST1 sets (AID 487;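 active = visually confirmed hit in the image check and inhibition above 20%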;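 for inhibition: signal is fraction of cell area covered by stained E-selectin grains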;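 for nuclei count: 100% = median nuclei count of all wells on the same plate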). Particulars: HUVEC TNFalpha-induced E-selectin immunofluorescence imaging, at 2 µM; inhibition: stronger effect = higher value; nuclei count: measured here: cell number, toxicity.
The target in assay [4] is Voltage-gated potassium channel subunit beta-2 (Rattus norvegicus) (UniProt P62483). The experiment in a line: KvBeta enzyme negative modulators, primary screen, biochemical, NADPH fluorescence (AID 622;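 active = fluorescence slope higher than the sample average by over 3 SD, cut at about -0.22 in these data, passing the limit was not always enough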;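 note: slope of raw intensity against log time taken from 70 to 1610 s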). Particulars: recombinant KvBeta, 4-cyanobenzaldehyde reduction, at 10 µM, stronger effect = higher value.
Voltage-gated potassium channel subunit beta-2 (Rattus norvegicus), sequence (P62483 whole entry, looked up): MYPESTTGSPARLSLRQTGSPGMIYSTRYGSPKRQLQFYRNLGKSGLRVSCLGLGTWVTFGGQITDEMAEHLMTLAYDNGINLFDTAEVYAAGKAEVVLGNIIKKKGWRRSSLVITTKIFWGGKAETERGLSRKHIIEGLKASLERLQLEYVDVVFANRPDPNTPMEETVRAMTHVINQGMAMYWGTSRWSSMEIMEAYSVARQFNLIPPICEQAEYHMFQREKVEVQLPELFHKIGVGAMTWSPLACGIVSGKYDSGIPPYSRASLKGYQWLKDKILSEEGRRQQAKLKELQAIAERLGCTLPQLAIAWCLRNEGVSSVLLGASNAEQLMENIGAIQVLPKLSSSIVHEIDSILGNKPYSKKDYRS
The target is the same in assay [5]. Kind of assay: KvBeta positive modulators, primary screen, biochemical, NADPH fluorescence (AID 623;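 active = NADPH fluorescence slope more negative than the mean of all samples by about 3 SD, 99.7% confidence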;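 note: fluorescence intensity change per second fitted from 20 to 320 s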). The following applies: Recombinant KvBeta, NADPH fluorescence decrease slope, 10 min; at 10 µM; stronger effect = lower value.
Assay [6] concerns the target Muscarinic acetylcholine receptor M4 (Homo sapiens) (UniProt P08173). Kind of assay: compounds altering M4/GIRK thallium flux, either direction, primary screen, M4 allosteric agonist project, cell-based, HEK293 M4/GIRK, BTC-AM (AID 625;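 active = fluorescence slope after compound addition differing from the mean of all tested samples at 99.7% confidence, mostly higher but some lower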;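 note: thallium influx through GIRK channels coupled to M4 in HEK293 cells with BTC-AM dye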). Particulars: at 10 µM, actives lie on both sides. An outline of the steps:
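Material – HEK293 cells with M4 receptor and GIRK channels · Buffer or medium – pH 7.3 thallium assay buffer · Doses – one dose, 10 µM final · Timing – cells overnight at 37 °C, BTC-AM loading 1 h, reads 2 min total · Measured by – kinetic fluorescence with BTC-AM dye · Controls – carbachol and DMSO controls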

Assay [7] can be described thus: inhibitors of Sendai virus-induced IRF3 signaling, primary screen, TLR/RLR signaling modifier project, cell-based, Sendai virus stimulus, luciferase, 10K MLSCN set (AID 602276).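 Note: firefly luciferase from ISG56 promoter only with Renilla not read in this screen; 0% = Sendai virus plus DMSO and 100% = medium plus DMSO without virus.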 Particulars: HEK293 RL24 IRF3 luciferase reporter, at 10 µM, stronger effect = higher value. (Reporter assays use an easily measured gene product as a stand-in for the process of interest.)
A short description of assay [8]: inhibitors of poly I:C-induced TLR3 signaling, primary screen, cell-based, poly I:C stimulus, luciferase, 10K MLSCN set (AID 602277;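 active = inhibition of the reporter signal at or above 50%; inactive = inhibition below 50%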). Particulars: HEK293-TLR3 RL24 IRF3 luciferase reporter, at 10 µM, stronger effect = higher value.

Muscarinic acetylcholine receptor M4 (Homo sapiens), sequence (P08173 whole entry, looked up): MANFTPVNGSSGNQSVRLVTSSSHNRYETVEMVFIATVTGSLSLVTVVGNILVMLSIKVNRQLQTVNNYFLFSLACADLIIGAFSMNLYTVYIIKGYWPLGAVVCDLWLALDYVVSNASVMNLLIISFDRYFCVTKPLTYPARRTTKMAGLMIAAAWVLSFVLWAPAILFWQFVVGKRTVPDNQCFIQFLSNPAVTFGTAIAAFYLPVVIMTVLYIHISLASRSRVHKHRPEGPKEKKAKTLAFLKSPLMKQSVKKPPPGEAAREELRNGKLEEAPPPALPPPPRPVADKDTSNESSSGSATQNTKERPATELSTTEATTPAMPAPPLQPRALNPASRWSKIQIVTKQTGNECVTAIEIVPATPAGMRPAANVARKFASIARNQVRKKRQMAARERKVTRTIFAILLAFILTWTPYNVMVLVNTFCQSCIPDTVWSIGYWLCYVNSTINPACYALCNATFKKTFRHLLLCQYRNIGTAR

As for `COC(=O)c1oc2ccc(OC)cc2c1N`, in assay [1], the cell count was found to be 669. The inhibition (in general, the drop in the measured response relative to a control, in per cent) in assay [1] is 5.5% (inactive); in assay [3] it was -4.2% (inactive); in assay [7], -31.8% (inactive); in assay [8] it was -55% (inactive). In addition, in assay [2], the inhibition of aggregation is 18.1% (inactive). Besides, the nuclei count in assay [2] was determined as 85.1%; in assay [3], 101%. The fluorescence slope was -0.523 (inactive) in assay [4] and 0.00575 (inactive) in assay [6]. Moreover, in assay [5], the NADPH fluorescence slope is 5.1e-06 (inactive).
On to `CN(C(=O)c1c(Cl)nc2sccn12)C1CCCCC1`, for which the cell count in assay [1] was found to be 456. For the same compound, the inhibition is 9.8% (inactive) in assay [1], -498% (inactive) in assay [3], 10.8% (inactive) in assay [7] and 6.58% (inactive) in assay [8]. The inhibition of aggregation in assay [2] is -13.5% (inactive). Further, the nuclei count in assay [2] worked out at 104%; in assay [3], 162%. For the same compound, the fluorescence slope in assay [4] is -0.464 (inactive); in assay [6], 0.00592 (inactive). Besides, the NADPH fluorescence slope in assay [5] is -5.9e-05 (inactive).
With `COc1ccc2c(c1)c1c(n2C(C)=O)C(OC(C)=O)=NCC1`, in assay [1], the cell count was 904. Moreover, the inhibition in assay [1] is -1.4% (inactive); in assay [3] it was -98.4% (inactive); in assay [7], 13.2% (inactive); in assay [8], -6.44% (inactive). Also, the inhibition of aggregation in assay [2] is -12.8% (inactive). For the same compound, the nuclei count amounted to 101% in assay [2] and 128% in assay [3]. Also, the values for the fluorescence slope in assay [4] and in assay [6] were -0.166 (active) and 0.00438 (inactive), respectively. For the same compound, the NADPH fluorescence slope in assay [5] was -2.6e-05 (inactive).
Regarding `CN(C(=O)COC(=O)C1CCN(S(=O)(=O)c2cccs2)CC1)C1CCS(=O)(=O)C1` (stereo not given), in assay [1], the cell count stood at 385. Further, the inhibition in assay [1] was -2.7% (inactive); in assay [3] it was -190% (inactive); in assay [7], -5.26% (inactive); in assay [8], 1.49% (inactive). Moreover, the inhibition of aggregation in assay [2] is 6% (inactive). Besides, the nuclei count in assay [2] turned out to be 51.8%; in assay [3] it was 120%. The fluorescence slope in assay [4] is -0.571 (inactive); in assay [6], 0.00447 (inactive). Also, the NADPH fluorescence slope in assay [5] is -4.2e-05 (inactive).
For `O=C(CN1C(=O)CC(c2ccccc2)=Nc2ccccc21)NCc1ccco1`, the cell count in assay [1] turned out to be 255. Besides, the inhibition in assay [1] was -21.4% (inactive); in assay [3], 27.6% (inactive); in assay [7], 17.2% (inactive); in assay [8] it was 18.1% (inactive). In addition, the inhibition of aggregation in assay [2] is 6.1% (inactive). Moreover, the figures for the nuclei count in assay [2] and in assay [3] were 74% and 77.1%, respectively. Moreover, the fluorescence slope in assay [4] was -0.546 (inactive); in assay [6], 0.00578 (inactive). In assay [5], the NADPH fluorescence slope is -4.6e-05 (inactive).
As to `c1nc(NCC2CCCO2)c2[nH]cnc2n1` (stereo not given), the cell count in assay [1] came to 349. Also, the inhibition is -12.5% (inactive) in assay [1], -27.3% (inactive) in assay [3], 13.9% (inactive) in assay [7] and 16.7% (inactive) in assay [8]. In assay [2], the inhibition of aggregation is 12.3% (inactive). Further, the nuclei count in assay [2] worked out at 90.8%; in assay [3], 118%. For the same compound, the fluorescence slope in assay [4] is -0.483 (inactive); in assay [6] it was 0.00434 (inactive). In addition, in assay [5], the NADPH fluorescence slope is 1.9e-05 (inactive).
Take `CCOc1ccc(N(C)S(=O)(=O)c2ccc3[nH]cc(C(=O)NCC4CCCO4)c(=O)c3c2)cc1` (stereo not given): in assay [1], the cell count was 313. Further, the inhibition was 3.3% (inactive) in assay [1], 4% (inactive) in assay [3], 1.36% (inactive) in assay [7] and 23% (inactive) in assay [8]. Moreover, the inhibition of aggregation in assay [2] is -9.8% (inactive). Further, the values for the nuclei count in assay [2] and in assay [3] were 67.5% and 96.5%, respectively. The values for the fluorescence slope in assay [4] and in assay [6] were -0.567 (inactive) and 0.00944 (inactive), respectively. For the same compound, in assay [5], the NADPH fluorescence slope is -4.5e-05 (inactive).
For the compound `c1ccc2[nH]c(CSc3nnc(-c4ccncc4)o3)nc2c1`, the cell count in assay [1] turned out to be 388. The inhibition in assay [1] is -5% (inactive); in assay [3], -20.9% (inactive); in assay [7] it was 7.74% (inactive); in assay [8], 13.2% (inactive). In assay [2], the inhibition of aggregation is 5.8% (inactive). The nuclei count in assay [2] is 83%; in assay [3], 90.8%. In addition, the fluorescence slope in assay [4] was -0.497 (inactive); in assay [6], 0.00421 (inactive). For the same compound, the NADPH fluorescence slope in assay [5] was 1e-06 (inactive).
Turning to `CCn1c(CCNC(=O)c2ccc(OC)c(OC)c2)nc2ccccc21`, the cell count in assay [1] stood at 275. Moreover, the inhibition was -8.5% (inactive) in assay [1], 3.1% (inactive) in assay [3], 15.9% (inactive) in assay [7] and 6.06% (inactive) in assay [8]. The inhibition of aggregation in assay [2] is -14.6% (inactive). Further, the nuclei count in assay [2] turned out to be 95.7%; in assay [3] it was 88.5%. Also, the fluorescence slope in assay [4] is -0.468 (inactive); in assay [6], 0.00543 (inactive). Further, in assay [5], the NADPH fluorescence slope is -3.6e-05 (inactive).
For the compound `COc1ccc(N2C(=O)C3CCCN3C2c2ccc(F)cc2)cc1Cl` (stereo not given), the cell count in assay [1] stood at 412. In addition, the inhibition was -2.7% (inactive) in assay [1], 18.5% (inactive) in assay [3], 7.49% (inactive) in assay [7] and 14.6% (inactive) in assay [8]. The inhibition of aggregation in assay [2] is -12.9% (inactive). The nuclei count in assay [2] worked out at 101%; in assay [3], 89.1%. For the same compound, the fluorescence slope in assay [4] was -0.538 (inactive); in assay [6], 0.00539 (inactive). Besides, in assay [5], the NADPH fluorescence slope was -1.5e-05 (inactive).
Consider `CCn1nnnc1NCc1cccn1C`, for which the cell count in assay [1] amounted to 401. Besides, the inhibition in assay [1] is 11% (inactive); in assay [3] it was -41.2% (inactive); in assay [7], 16.1% (inactive); in assay [8], 22% (inactive). Further, the inhibition of aggregation in assay [2] was -12% (inactive). The nuclei count stood at 110% in assay [2] and 100% in assay [3]. For the same compound, the fluorescence slope is -0.414 (inactive) in assay [4] and 0.00612 (inactive) in assay [6]. Also, in assay [5], the NADPH fluorescence slope was 0.000106 (inactive).
As for `CCN(CC(=O)NC(=O)NCc1ccco1)Cc1nc2ccccc2c(=O)[nH]1`, the cell count in assay [1] was 407. In addition, the inhibition was -20.9% (inactive) in assay [1], 63.7% (active) in assay [3], 15.7% (inactive) in assay [7] and 15% (inactive) in assay [8]. Also, in assay [2], the inhibition of aggregation is -36.6% (inactive). For the same compound, the nuclei count amounted to 97.9% in assay [2] and 68.4% in assay [3]. Also, the figures for the fluorescence slope in assay [4] and in assay [6] were -0.561 (inactive) and 0.0066 (inactive), respectively. The NADPH fluorescence slope in assay [5] was -5.5e-05 (inactive).
As for `Cn1cnnc1SCC(=O)NCc1cccc(C(F)(F)F)c1`, the cell count in assay [1] was determined as 352. The inhibition in assay [1] was 1.1% (inactive); in assay [3], -95.6% (inactive); in assay [7], 4.51% (inactive); in assay [8], 3.97% (inactive). The inhibition of aggregation in assay [2] was 0.1% (inactive). Also, the nuclei count in assay [2] came to 116%; in assay [3] it was 118%. The results for the fluorescence slope in assay [4] and in assay [6] were -0.532 (inactive) and 0.00701 (inactive), respectively. In addition, the NADPH fluorescence slope in assay [5] was 3.5e-05 (inactive).
On to `O=C(COc1ccc2c(c1)OCO2)NC12CC3CC(CC(C3)C1)C2`, for which, in assay [1], the cell count amounted to 337. For the same compound, the inhibition is -3.7% (inactive) in assay [1], -142% (inactive) in assay [3], -38.5% (inactive) in assay [7] and -35.6% (inactive) in assay [8]. For the same compound, the inhibition of aggregation in assay [2] was 1.3% (inactive). Also, the nuclei count in assay [2] worked out at 91.5%; in assay [3], 99.1%. For the same compound, the fluorescence slope was -0.411 (inactive) in assay [4] and 0.00898 (inactive) in assay [6]. In addition, the NADPH fluorescence slope in assay [5] is -4.1e-05 (inactive).
Regarding `Cc1ccc(C(C)C)c(OCc2nnc(SCC(=O)Nc3ncc(C)s3)n2C)c1`, the cell count in assay [1] came to 663. Further, the inhibition is 0.5% (inactive) in assay [1], -36.3% (inactive) in assay [3], 9.43% (inactive) in assay [7] and 12.4% (inactive) in assay [8]. For the same compound, the inhibition of aggregation in assay [2] is -35.5% (inactive). In addition, the nuclei count in assay [2] and in assay [3] was 108% each time. Moreover, the fluorescence slope in assay [4] was -0.545 (inactive); in assay [6] it was 0.00564 (inactive). The NADPH fluorescence slope in assay [5] was -3.2e-05 (inactive).
